This is an account of results in ChEMBL document CHEMBL1142957, “Total structure and inhibition of tumor cell proliferation of laxaphycins” (J Med Chem, 2007).

Assay [1] concerns CCRF-CEM. Description: Cytotoxicity against drug-sensitive CCRF-CEM cells after 72 hrs. Type of assay: cell-based. The note with it: Homo sapiens. A digest of the protocol: (§1)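 Leukemic lymphoblasts (parent CCRF-CEM, Pgp-overexpressing CEM/VLB100, topo II-altered CEM/VM-1) grown in RPMI 1640 with 10% FCS and antibiotics, 37 °C, 5% CO2. Serial dilutions in medium added to 2 × 10⁵ cells/mL for 3 days, medium not renewed. Survivors counted on a Coulter counter. Triplicate, averaged.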

The nature of assay [2]: Cytotoxicity against vinblastine-resistant CEM/VLB100 cells after 72 hrs. Type of assay: cell-based. The note with it: Homo sapiens, CEM/VLB100, 72 h. A digest of the protocol: as §1
Assay [3] can be described thus: Cytotoxicity against teniposide-resistant CEM/VM1 cells after 72 hrs. The note with it: Homo sapiens, CEM-VM1, 72 h. Type of assay: cell-based. A digest of the protocol: as §1
Assay [4] has as its system CCRF-CEM. Description: Ratio of IC50 for vinblastine-resistant CEM/VLB100 cells over IC50 for drug-sensitive CCRF-CEM cells. Type of assay: functional, Homo sapiens.
Assay [5] deals with CCRF-CEM. Nature of the assay: Ratio of IC50 for teniposide-resistant CEM/VM1 cells over IC50 for drug-sensitive CCRF-CEM cells. Type of assay: functional, Homo sapiens.

As usually defined, the IC50 is the concentration at which inhibition is half-maximal. As to `CC[C@]1(O)C[C@@H]2CN(CCc3c([nH]c4ccccc34)[C@@](C(=O)OC)(c3cc4c(cc3OC)N(C)[C@H]3[C@@](O)(C(=O)OC)[C@H](OC(C)=O)[C@]5(CC)C=CCN6CC[C@]43[C@@H]65)C2)C1` [VINBLASTINE], the IC50 worked out at 4 nM in the assay with CCRF-CEM [1], 356 nM in assay [2] and 8 nM in assay [3]. Moreover, the “Ratio IC50” value is recorded as 89 in the assay on CCRF-CEM [4] and 2 with CCRF-CEM [5].
